What was measured:
[1] = target: T1, Phenylethanolamine N-methyltransferase (Bos taurus, UniProt P10938); test: In vitro inhibition of bovine phenylethylamine N-methyl-transferase (PNMT) using radiochemical assay.
T1 sequence (P10938 whole entry): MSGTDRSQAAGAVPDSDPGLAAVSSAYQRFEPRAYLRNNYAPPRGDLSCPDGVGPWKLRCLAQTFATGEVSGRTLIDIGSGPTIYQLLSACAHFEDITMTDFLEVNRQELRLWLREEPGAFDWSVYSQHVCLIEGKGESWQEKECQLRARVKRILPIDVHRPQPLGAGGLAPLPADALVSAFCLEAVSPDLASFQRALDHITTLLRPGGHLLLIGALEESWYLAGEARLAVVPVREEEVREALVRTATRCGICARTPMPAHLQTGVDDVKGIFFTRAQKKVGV

[2] = Ratio of Vmax to Km; parameters: unit not given here
[3] = compound: COc1ccc2c(c1)C1CCC2[C@@H]1N; test: (§1) In vitro inhibition of Phenylethylamine N-Methyltransferase (PNMT) using radiochemical assay expressed as Vmax
[4] = compound: COc1cccc2c1C1CC2[C@H](N)C1; test: as §1
[5] = compound: COc1ccc2c(c1)C1CC2[C@H](N)C1; test: as §1
[6] = compound: N[C@@H]1CC2CC1c1cc(O)c(O)cc12; test: as §1
[7] = compound: N[C@@H]1CC2C[C@@H]1c1ccccc12; test: (§2) In vitro inhibition of Phenylethylamine N-Methyltransferase (PNMT) using radiochemical assay.
Method in brief: (§3)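 Bovine adrenal PNMT, partially purified through isoelectric precipitation, was used with phenylethanolamine as the variable substrate. At least three inhibitor concentrations were tested, all below levels giving mixed kinetics. The mix held pH 8.0 phosphate, unlabeled AdoMet (10 μM stock) and [methyl-3H]AdoMet, run 30 min at 37 °C. After a borate quench, product was extracted into toluene/isoamyl alcohol and scintillation counted. Ki and mode came from 1/V vs 1/S plots.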

[8] = compound: COc1ccc2c(c1)C1CCC2[C@@H]1N; test: as §2; method in brief: as §3
[9] = compound: COc1cccc2c1C1CC2[C@H](N)C1; test: as §2; method in brief: as §3
[10] = compound: COc1ccc2c(c1)C1CC2[C@H](N)C1; test: as §2; method in brief: as §3

Molecule: c1ccc2c(c1)CCNC2 [1,2,3,4-TETRAHYDROISOQUINOLINE]
- Ki [1]: 10.3 µM

Molecule: Oc1cccc2c1CNCC2
- Ki [1]: 1080 µM

Molecule: NC1C2CC[C@H]1c1ccccc12 (some centres undefined)
- Ratio [2]: 0.12

Molecule: N[C@@H]1CC2CC1c1cccc(O)c12 (some centres undefined)
- Ki [1]: > 10000 µM

Molecule: COc1cccc2c1C1CC2C[C@H]1N (some centres undefined)
- Ki [1]: > 2000 µM

Molecule: Oc1ccc2c(c1)CNCC2
- Ki [1]: 2.6 µM

Molecule: N[C@@H]1CC2CC1c1cc(O)c(O)cc12 (some centres undefined)
- Ratio [2]: 0.06

Molecule: COc1ccc2c(c1)C1CC2C[C@H]1N (some centres undefined)
- Ki [1]: > 2000 µM

Molecule: N[C@@H]1CC2C[C@@H]1c1ccccc12
- Ratio [2]: 0.01

Molecule: COc1cccc2c1CCNC2
- Ki [1]: 550 µM

Molecule: COc1ccc2c(c1)CNCC2
- Ki [1]: 20 µM

Molecule: N[C@@H]1CC2CC1c1c(O)cccc12 (some centres undefined)
- Ki [1]: > 3000 µM

Molecule: COc1cccc2c1C1CCC2[C@@H]1N (some centres undefined)
- Ki [1]: 1100 µM

Molecule: Oc1ccc2c(c1)CCNC2
- Ki [1]: 7.8 µM

Molecule: COc1ccc2c(c1)C1CCC2[C@@H]1N (some centres undefined)
- Ki [1]: 735 µM
- Ratio [2]: 0.08

Molecule: N[C@H]1C2CCC1c1c(O)cccc12 (some centres undefined)
- Ki [1]: > 4000 µM

Molecule: COc1cccc2c1CNCC2
- Ki [1]: 3.8 µM

Molecule: COc1cccc2c1C1CC2[C@H](N)C1 (some centres undefined)
- Ki [1]: > 2000 µM
- Ratio [2]: 0.02

Molecule: N[C@H]1C2CCC1c1cc(O)ccc12 (some centres undefined)
- Ki [1]: 108 µM

Molecule: COc1ccc2c(c1)C1CC2[C@H](N)C1 (some centres undefined)
- Ki [1]: 1260 µM
- Ratio [2]: 0.01

Molecule: Oc1cc2c(cc1O)CNCC2
- Ki [1]: 5.7 µM

Molecule: Oc1cccc2c1CCNC2
- Ki [1]: 90 µM

B1: Phenylethanolamine N-methyltransferase (Bos taurus), P10938 (protein)
chain: MSGTDRSQAAGAVPDSDPGLAAVSSAYQRFEPRAYLRNNYAPPRGDLSCPDGVGPWKLRCLAQTFATGEVSGRTLIDIGSGPTIYQLLSACAHFEDITMTDFLEVNRQELRLWLREEPGAFDWSVYSQHVCLIEGKGESWQEKECQLRARVKRILPIDVHRPQPLGAGGLAPLPADALVSAFCLEAVSPDLASFQRALDHITTLLRPGGHLLLIGALEESWYLAGEARLAVVPVREEEVREALVRTATRCGICARTPMPAHLQTGVDDVKGIFFTRAQKKVGV
- Vmax [3]: 0.23 nmol/min/mg
- Vmax [4]: 0.22 nmol/min/mg
- Vmax [5]: 0.06 nmol/min/mg
- Vmax [6]: 0.44 nmol/min/mg
- Km [7]: 392 µM
- Km [8]: 294 µM
- Km [9]: 970 µM
- Km [10]: 602 µM
